Assay [1] has as its system Escherichia coli. Description: Inhibition of Escherichia coli MetAP at 25 uM after 20 mins by HPLC analysis. A digest of the protocol: (§1)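 Endpoint assay. Enzyme (50 nM) was preincubated with 25 μM compound for 20 min at 37 °C in 50 mM Tris pH 7.5, 100 mM NaCl, 100 μM CoCl2, 0.075% BSA. MGMM substrate (400 μM) was then added for 15 min (human MetAP-1) or 20 min (E. coli MetAP). Reactions were stopped with TFA. GMM product was quantified by RP-HPLC, UV 214 nm. Triplicate.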

Assay [2] deals with Escherichia coli. Description: Induction of covalent MurE enzyme adduct formation preincubated with UNAG substrate for 10 mins compound treated at 300 uM after 1 hr by ESI-MS analysis.
Assay [3] concerns the target Genome polyprotein (West Nile virus) (UniProt P06935). Description: Inhibition of West Nile virus NS2B-NS3 protease at 50 uM.
The subject of another assay is HeLa. Description: Cytotoxicity against human HeLa cells assessed as reduction in cell viability after 24 hrs by CellTiter-Blue assay. Format: cell-based. A digest of the protocol: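 HeLa cells seeded in triplicate at 5×10^3 cells/well and grown 24 h at 37 °C/5% CO2. Compounds at varying concentrations were added as a 2x stock in phenol-red-free DMEM with FBS, penicillin/streptomycin, sodium pyruvate and L-glutamine, then left 24 h. Medium was replaced with CellTiter-Blue medium for 3 h. A570/A610 was read after background subtraction, as % of untreated controls; EC50 derived.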
(In general: Alamar Blue is a resazurin reagent that responds to reducing activity.)

The test system of assay [4] is Escherichia coli. Briefly: Inhibition of wild-type Escherichia coli MurC compound preincubated for 10 mins before substrate addition at 25 uM measured after 15 mins by LC-MS method. A digest of the protocol: (§2)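 E. coli wild-type enzyme (4 nM) was preincubated with 25 μM compound for 10 min at 37 °C. Enzymatically generated nucleotide-sugar substrate (~200 μM) plus ATP (~200 μM), or NADPH 200 μM for MurB, was added for 10 min. Reactions were started with amino-acid cosubstrate (MurC–F) or EP-UNAG (MurB), run 15 min at 37 °C, and quenched with formic acid. Product was measured by negative-ESI LC-MS EIC peak area. MgCl2: MurC 10, MurD/E 2, MurF 5 mM; MurB had 5 mM KCl. All in 50 mM NH4HCO3, 0.07% BSA, 1% DMSO; triplicate.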

Assay [5] relates to Escherichia coli. Description: Inhibition of wild-type Escherichia coli MurE compound preincubated for 10 mins before substrate addition at 25 uM measured after 15 mins by LC-MS method. A digest of the protocol: as §2
Assay [6] addresses Methionine aminopeptidase 1 (Homo sapiens) (UniProt P53582). Briefly: Inhibition of human MetAP at 25 uM after 20 mins by HPLC analysis. A digest of the protocol: as §1
Assay [7] relates to Escherichia coli. Description: Inhibition of wild-type Escherichia coli MurA compound preincubated for 10 mins before substrate addition at 25 uM measured after 15 mins by LC-MS method.
In assay [8] the test system is Escherichia coli. Description: Inhibition of wild-type Escherichia coli MurD compound preincubated for 10 mins before substrate addition at 25 uM measured after 15 mins by LC-MS method. A digest of the protocol: as §2
The subject of assay [9] is Escherichia coli. Description: Induction of covalent MetAP enzyme adduct formation at 300 uM after 1 hr by ESI-MS analysis. A digest of the protocol:
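E. coli MetAP (25 μM) was incubated with 300 μM compound for 60 min at 37 °C in 50 mM NH4HCO3, pH 7.9, with 200 μM CoCl2. Untreated enzyme served as control. Samples were spin-desalted on Sephadex G-25 and analysed by flow-injection ESI-MS in positive mode (isocratic water/acetonitrile 95/5 with 0.1% formic acid), looking for covalent adducts.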

The test system of assay [10] is Escherichia coli. Briefly: Inhibition of wild-type Escherichia coli MurF compound preincubated for 10 mins before substrate addition at 25 uM measured after 15 mins by LC-MS method. A digest of the protocol:
as §2

In assay [11] the test system is Escherichia coli. Description: Inhibition of wild-type Escherichia coli MurB compound preincubated for 10 mins before substrate addition at 25 uM measured after 15 mins by LC-MS method. A digest of the protocol:
as §2

Assay [12] addresses Genome polyprotein (dengue virus type 2) (UniProt P12823). Description: Inhibition of Dengue virus serotype 2 NS2B-NS3 protease at 50 uM.
The test system of assay [13] is Escherichia coli. Briefly: Induction of covalent MurA enzyme adduct formation preincubated with UNAG substrate for 10 mins compound treated at 300 uM after 1 hr by ESI-MS analysis. A digest of the protocol:
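E. coli MurA (25 μM) preincubated with UNAG 300 μM for 10 min at 37 °C, then test compound added at 300 μM. Incubation ran 60 min at 37 °C in 50 mM NH₄HCO₃, pH 7.9. Samples were spin-desalted on Sephadex G-25, then analysed by flow-injection positive-mode ESI-MS for enzyme adducts. Untreated enzyme served as control.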

Assay [14] in a line: GSH reactivity of the compound assessed as adducts formation by RP-HPLC analysis. A digest of the protocol: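 Fresh aqueous glutathione (10 mM solution) was added to 50 mM Tris-maleate buffer, pH 7.5. The reaction was started with compound from 10 mM DMSO stock (final 250 μM). Mixtures were followed by reversed-phase HPLC on an ODS column with a gradient to 100% B; rate constants are given in l·mol⁻¹·s⁻¹.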

A further assay deals with Prothrombin (Bos taurus) (UniProt P00735). Briefly: Inhibition of Bovine thrombin using Boc-Val-Pro-Arg-AMC as substrate compound preincubated at 25 uM for 15 mins by fluorescence assay. A digest of the protocol:
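Bovine thrombin (final 10 nM) was preincubated 15 min with 25 μM compound in 50 mM Tris-HCl pH 7.5, 150 mM NaCl, 0.05% Tween 20. The reaction was started with Boc-Val-Pro-Arg-AMC (50 μM final). Fluorescence (ex 355/em 460 nm) was monitored continuously for 10 min; activity taken as slope (RFU/s). Triplicate.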

Assay [15] in a line: GSH reactivity of the compound assessed as half life by RP-HPLC analysis.

Consider 11 compounds from ChEMBL document CHEMBL3352149, “Promiscuity and selectivity in covalent enzyme inhibition: a systematic study of electrophilic fragments” (J Med Chem, 2014).

The source made the active and inactive calls. The rule behind the calls is not given here. Bounds are passed on as bounds.

A word on the inhibition: it is the percentage by which the read-out fell short of the control. Low values mean a weak effect, high ones a strong effect. The EC50 is the concentration needed to bring the measured effect to its halfway point.

Genome polyprotein (West Nile virus), sequence (P06935 whole entry): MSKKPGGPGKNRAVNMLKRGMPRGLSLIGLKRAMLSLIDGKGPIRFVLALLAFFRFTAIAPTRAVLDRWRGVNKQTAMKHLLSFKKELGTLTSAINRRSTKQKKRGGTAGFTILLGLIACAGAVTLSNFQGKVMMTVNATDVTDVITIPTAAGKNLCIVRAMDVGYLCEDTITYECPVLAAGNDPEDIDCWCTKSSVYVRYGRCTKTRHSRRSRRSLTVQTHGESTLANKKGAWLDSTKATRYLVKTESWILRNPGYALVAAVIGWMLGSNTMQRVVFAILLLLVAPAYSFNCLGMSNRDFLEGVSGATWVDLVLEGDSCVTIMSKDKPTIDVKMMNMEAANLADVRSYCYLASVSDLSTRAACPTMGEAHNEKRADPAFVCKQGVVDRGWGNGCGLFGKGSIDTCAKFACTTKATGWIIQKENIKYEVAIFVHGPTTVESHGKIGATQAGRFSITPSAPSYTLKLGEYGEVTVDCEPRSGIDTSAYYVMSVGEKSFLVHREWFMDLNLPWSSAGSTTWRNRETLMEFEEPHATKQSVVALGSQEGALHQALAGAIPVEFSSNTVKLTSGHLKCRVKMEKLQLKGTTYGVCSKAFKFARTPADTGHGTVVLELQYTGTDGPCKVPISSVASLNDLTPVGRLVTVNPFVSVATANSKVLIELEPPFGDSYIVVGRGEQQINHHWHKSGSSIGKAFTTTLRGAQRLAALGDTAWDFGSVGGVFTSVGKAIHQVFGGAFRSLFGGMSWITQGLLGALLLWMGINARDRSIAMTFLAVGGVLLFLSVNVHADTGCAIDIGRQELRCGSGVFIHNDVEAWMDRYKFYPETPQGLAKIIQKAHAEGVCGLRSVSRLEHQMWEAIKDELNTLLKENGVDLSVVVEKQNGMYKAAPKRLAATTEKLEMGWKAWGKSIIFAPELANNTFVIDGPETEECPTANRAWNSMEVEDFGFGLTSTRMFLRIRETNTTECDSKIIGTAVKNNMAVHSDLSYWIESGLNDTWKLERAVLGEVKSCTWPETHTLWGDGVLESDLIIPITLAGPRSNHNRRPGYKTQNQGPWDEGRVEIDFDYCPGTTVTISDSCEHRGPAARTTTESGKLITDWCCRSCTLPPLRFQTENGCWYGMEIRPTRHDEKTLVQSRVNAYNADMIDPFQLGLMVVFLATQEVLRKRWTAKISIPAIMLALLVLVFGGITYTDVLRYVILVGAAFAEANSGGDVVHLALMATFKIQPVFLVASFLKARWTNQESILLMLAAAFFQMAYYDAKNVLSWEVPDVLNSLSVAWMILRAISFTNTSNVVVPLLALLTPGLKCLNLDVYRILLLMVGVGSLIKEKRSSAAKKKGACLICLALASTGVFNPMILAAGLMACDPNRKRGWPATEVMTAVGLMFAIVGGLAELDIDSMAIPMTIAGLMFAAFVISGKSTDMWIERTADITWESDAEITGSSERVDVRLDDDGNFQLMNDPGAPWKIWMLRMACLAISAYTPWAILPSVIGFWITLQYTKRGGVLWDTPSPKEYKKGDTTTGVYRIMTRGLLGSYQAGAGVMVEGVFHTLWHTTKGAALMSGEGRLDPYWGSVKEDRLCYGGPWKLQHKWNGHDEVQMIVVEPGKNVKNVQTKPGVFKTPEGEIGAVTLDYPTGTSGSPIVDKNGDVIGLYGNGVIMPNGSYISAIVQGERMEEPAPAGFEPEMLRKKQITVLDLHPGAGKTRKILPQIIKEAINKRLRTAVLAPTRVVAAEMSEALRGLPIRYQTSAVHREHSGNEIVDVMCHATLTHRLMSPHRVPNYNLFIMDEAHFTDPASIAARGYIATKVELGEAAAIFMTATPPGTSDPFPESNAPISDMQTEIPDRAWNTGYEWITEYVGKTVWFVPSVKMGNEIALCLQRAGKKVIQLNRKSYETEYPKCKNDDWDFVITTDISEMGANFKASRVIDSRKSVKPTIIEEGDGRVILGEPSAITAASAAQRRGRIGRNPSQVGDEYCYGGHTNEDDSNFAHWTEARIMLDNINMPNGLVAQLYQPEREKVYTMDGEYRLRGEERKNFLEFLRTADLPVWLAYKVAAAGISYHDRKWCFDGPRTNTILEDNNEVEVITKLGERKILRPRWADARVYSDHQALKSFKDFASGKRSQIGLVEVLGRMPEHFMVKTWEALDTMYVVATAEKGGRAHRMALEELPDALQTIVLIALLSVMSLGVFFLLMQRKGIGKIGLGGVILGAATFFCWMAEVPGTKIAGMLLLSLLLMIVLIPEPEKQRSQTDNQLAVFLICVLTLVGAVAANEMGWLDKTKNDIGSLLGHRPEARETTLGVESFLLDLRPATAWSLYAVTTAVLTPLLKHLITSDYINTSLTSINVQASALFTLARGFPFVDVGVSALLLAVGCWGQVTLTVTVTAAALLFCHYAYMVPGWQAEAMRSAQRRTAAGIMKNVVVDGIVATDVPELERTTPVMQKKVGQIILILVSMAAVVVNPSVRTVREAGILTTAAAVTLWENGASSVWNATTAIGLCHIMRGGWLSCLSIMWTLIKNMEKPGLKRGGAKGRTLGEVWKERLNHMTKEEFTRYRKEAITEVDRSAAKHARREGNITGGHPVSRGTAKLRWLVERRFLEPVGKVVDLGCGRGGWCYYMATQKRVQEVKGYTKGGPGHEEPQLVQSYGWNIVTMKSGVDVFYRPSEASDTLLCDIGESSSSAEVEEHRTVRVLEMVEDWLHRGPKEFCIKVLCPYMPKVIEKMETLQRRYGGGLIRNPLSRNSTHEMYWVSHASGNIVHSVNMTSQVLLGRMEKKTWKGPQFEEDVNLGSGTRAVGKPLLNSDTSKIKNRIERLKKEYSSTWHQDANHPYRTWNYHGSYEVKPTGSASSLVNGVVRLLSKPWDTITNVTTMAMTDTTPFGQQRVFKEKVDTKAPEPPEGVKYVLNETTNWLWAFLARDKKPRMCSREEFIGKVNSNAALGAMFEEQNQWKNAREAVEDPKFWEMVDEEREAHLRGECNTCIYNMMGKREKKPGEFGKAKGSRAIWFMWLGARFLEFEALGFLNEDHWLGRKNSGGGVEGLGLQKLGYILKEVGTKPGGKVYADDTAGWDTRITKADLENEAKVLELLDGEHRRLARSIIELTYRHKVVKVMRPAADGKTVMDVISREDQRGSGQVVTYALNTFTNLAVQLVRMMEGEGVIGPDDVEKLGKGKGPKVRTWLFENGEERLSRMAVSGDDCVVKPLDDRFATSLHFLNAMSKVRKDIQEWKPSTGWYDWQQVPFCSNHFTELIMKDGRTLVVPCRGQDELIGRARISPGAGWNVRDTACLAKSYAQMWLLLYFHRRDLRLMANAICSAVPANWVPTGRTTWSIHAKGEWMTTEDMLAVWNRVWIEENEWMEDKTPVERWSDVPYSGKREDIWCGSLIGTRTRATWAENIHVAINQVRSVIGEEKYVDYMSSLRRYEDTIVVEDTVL

Regarding `O=C(CCl)Nc1ccccc1`, the inhibition (in the assay on Escherichia coli [1]; in assay [3]; in the assay with Escherichia coli [4]; in the assay on Escherichia coli [5]; in assay [6]; in the assay with Escherichia coli [7]) was under 15% each time. Also, the inhibition (in the assay on Escherichia coli [8]; with Escherichia coli [10]; in the assay with Escherichia coli [11]; in [12]; against Prothrombin (Bos taurus)) was under 15% throughout. Moreover, the Activity (in the assay with Escherichia coli [2]; in the assay with Escherichia coli [9]; in assay [14]) was under 0.1 L/mol/s in each case. In the assay with HeLa, the EC50 is 20.9 µM. In addition, the outcome in the assay with Escherichia coli [13] was inactive.
Take `CCCCNC(=O)C1CC(Br)=NO1` (stereo not given): the inhibition in the assay on Escherichia coli [1] was under 15%; in assay [3], under 15%; with Escherichia coli [4], under 15%; in the assay on Escherichia coli [5], 27%; in assay [6] it was under 15%; in the assay on Escherichia coli [7], under 15%. Besides, the inhibition (in the assay with Escherichia coli [8]; in the assay on Escherichia coli [10]; in the assay with Escherichia coli [11]; in assay [12]; at Prothrombin (Bos taurus)) was under 15% throughout. Besides, the EC50 in the assay with HeLa was over 100 µM. In assay [15], the T1/2 was over 200 h. In addition, the Activity in [14] was under 0.1 L/mol/s.
On to `O=C(NCCc1ccccc1)C1CC(Br)=NO1` (stereo not given), for which the inhibition in the assay on Escherichia coli [1] was under 15%; in assay [3] it was under 15%; in the assay with Escherichia coli [4], under 15%; in the assay with Escherichia coli [5], 23%; in assay [6], under 15%; with Escherichia coli [7], under 15%. Further, the inhibition in the assay on Escherichia coli [8] was 18%; in the assay on Escherichia coli [10] it was under 15%; in the assay with Escherichia coli [11] it was 16%; in [12] it was under 15%; on Prothrombin (Bos taurus), under 15%. Besides, the T1/2 in assay [15] is over 200 h. Further, the Activity in assay [14] was under 0.1 L/mol/s.
`O=C(Nc1ccccc1)n1ccnc1` [IMIDAZOLE-1-CARBOXYLIC ACID PHENYLAMIDE]: the inhibition (in the assay with Escherichia coli [1]; in [3]; with Escherichia coli [4]; in the assay on Escherichia coli [5]; in assay [6]; in the assay on Escherichia coli [7]) was under 15% each time. The inhibition (with Escherichia coli [8]; in the assay with Escherichia coli [10]; in the assay with Escherichia coli [11]; in assay [12]; at Prothrombin (Bos taurus)) was under 15% in each case. For the same compound, the Activity (in the assay with Escherichia coli [2]; in the assay on Escherichia coli [9]; in assay [14]) was under 0.1 L/mol/s throughout. Further, the concentration for a half-maximal effect (EC50) in the assay on HeLa was over 100 µM. Further, in the assay on Escherichia coli [13], the outcome was inactive.
Turning to `COc1ccc(NC(=O)C2CC(Br)=NO2)cc1` (stereo not given), the inhibition in the assay on Escherichia coli [1] was under 15%; in assay [3], 21%; in the assay on Escherichia coli [4] it was under 15%; in the assay on Escherichia coli [5] it was 18%; in assay [6] it was under 15%; with Escherichia coli [7], under 15%. The inhibition (in the assay on Escherichia coli [8]; in the assay with Escherichia coli [10]; with Escherichia coli [11]; in assay [12]; against Prothrombin (Bos taurus)) was under 15% each time. For the same compound, in assay [15], the T1/2 is over 200 h. The Activity in assay [14] was under 0.1 L/mol/s.
For the compound `C[S+](C)CC(=O)Nc1ccccc1`, the inhibition is under 15% with Escherichia coli [1]; under 15% in assay [3]; under 15% in the assay on Escherichia coli [4]; 32% with Escherichia coli [5]; under 15% in assay [6]; under 15% with Escherichia coli [7]. In addition, the inhibition (with Escherichia coli [8]; in the assay with Escherichia coli [10]; with Escherichia coli [11]; in assay [12]; against Prothrombin (Bos taurus)) was under 15% each time. The Activity in the assay on Escherichia coli [2] and in the assay on Escherichia coli [9] was under 0.1 L/mol/s throughout. In the assay on HeLa, the 50% effective concentration (EC50) was over 100 µM. For the same compound, the result with Escherichia coli [13] was inactive.
In the case of `N#CCC(=O)Nc1ccccc1`, the inhibition is under 15% with Escherichia coli [1]; under 15% in assay [3]; under 15% in the assay on Escherichia coli [4]; 23% in the assay on Escherichia coli [5]; under 15% in [6]; under 15% in the assay with Escherichia coli [7]. Besides, the inhibition (in the assay with Escherichia coli [8]; with Escherichia coli [10]; in the assay with Escherichia coli [11]; in assay [12]; against Prothrombin (Bos taurus)) was under 15% throughout. The Activity (in the assay with Escherichia coli [2]; in the assay on Escherichia coli [9]; in assay [14]) was under 0.1 L/mol/s throughout. Also, the EC50 in the assay with HeLa was over 100 µM. In the assay with Escherichia coli [13], the result was inactive.
In the case of `O=C(NC1CCCC1)C1CC(Br)=NO1` (stereo not given), the inhibition with Escherichia coli [1] was under 15%; in assay [3], under 15%; in the assay on Escherichia coli [4] it was under 15%; in the assay with Escherichia coli [5], 16%; in assay [6], under 15%; with Escherichia coli [7], under 15%. For the same compound, the inhibition in the assay on Escherichia coli [8] is 15%; in the assay on Escherichia coli [10], under 15%; in the assay on Escherichia coli [11] it was under 15%; in [12] it was under 15%; at Prothrombin (Bos taurus), under 15%. Moreover, the T1/2 in assay [15] was over 200 h. The Activity in assay [14] was under 0.1 L/mol/s.
In the case of `O=C(NCc1ccccc1)C1CC(Br)=NO1` (stereo not given), the inhibition (in the assay with Escherichia coli [1]; in assay [3]; with Escherichia coli [4]; in the assay on Escherichia coli [5]; in assay [6]; in the assay on Escherichia coli [7]) was under 15% in each case. Moreover, the inhibition in the assay with Escherichia coli [8] was 16%; in the assay on Escherichia coli [10], 15%; with Escherichia coli [11] it was 18%; in [12], under 15%; at Prothrombin (Bos taurus) it was under 15%. Also, the T1/2 in [15] is over 200 h. Further, the Activity in [14] was under 0.1 L/mol/s.
`CCCCNC(=O)C[S+](C)C`: the inhibition in the assay with Escherichia coli [1] was under 15%; in [3], under 15%; with Escherichia coli [4], under 15%; with Escherichia coli [5], 29%; in assay [6], under 15%; with Escherichia coli [7], under 15%. Also, the inhibition (with Escherichia coli [8]; in the assay with Escherichia coli [10]; in the assay on Escherichia coli [11]; in [12]; against Prothrombin (Bos taurus)) was under 15% in each case. The same compound displayed an Activity in the assay on Escherichia coli [2] of under 0.1 L/mol/s. Also, the EC50 in the assay on HeLa is over 100 µM.
Take `O=C(Nc1ccc(F)cc1)C1CC(Br)=NO1` (stereo not given): the inhibition was under 15% with Escherichia coli [1]; under 15% in assay [3]; under 15% in the assay on Escherichia coli [4]; 23% in the assay with Escherichia coli [5]; under 15% in assay [6]; under 15% in the assay on Escherichia coli [7]. The inhibition with Escherichia coli [8] is under 15%; with Escherichia coli [10], 21%; in the assay with Escherichia coli [11], under 15%; in assay [12], under 15%; at Prothrombin (Bos taurus) it was under 15%. Besides, in [15], the T1/2 is over 200 h. Moreover, the Activity in assay [14] is under 0.1 L/mol/s.
